37 compounds from ChEMBL document CHEMBL1126159, “A novel class of enkephalinase inhibitors containing a C-terminal sulfo group” (J Med Chem, 1992) can be followed below.

As usually defined, the IC50 is the concentration at which inhibition is half-maximal. The low end stands for greater potency, the high end for weaker potency.

For assay [1], the target named is T1, Neprilysin (Rattus norvegicus, UniProt P07861).
T1 sequence (P07861 whole entry): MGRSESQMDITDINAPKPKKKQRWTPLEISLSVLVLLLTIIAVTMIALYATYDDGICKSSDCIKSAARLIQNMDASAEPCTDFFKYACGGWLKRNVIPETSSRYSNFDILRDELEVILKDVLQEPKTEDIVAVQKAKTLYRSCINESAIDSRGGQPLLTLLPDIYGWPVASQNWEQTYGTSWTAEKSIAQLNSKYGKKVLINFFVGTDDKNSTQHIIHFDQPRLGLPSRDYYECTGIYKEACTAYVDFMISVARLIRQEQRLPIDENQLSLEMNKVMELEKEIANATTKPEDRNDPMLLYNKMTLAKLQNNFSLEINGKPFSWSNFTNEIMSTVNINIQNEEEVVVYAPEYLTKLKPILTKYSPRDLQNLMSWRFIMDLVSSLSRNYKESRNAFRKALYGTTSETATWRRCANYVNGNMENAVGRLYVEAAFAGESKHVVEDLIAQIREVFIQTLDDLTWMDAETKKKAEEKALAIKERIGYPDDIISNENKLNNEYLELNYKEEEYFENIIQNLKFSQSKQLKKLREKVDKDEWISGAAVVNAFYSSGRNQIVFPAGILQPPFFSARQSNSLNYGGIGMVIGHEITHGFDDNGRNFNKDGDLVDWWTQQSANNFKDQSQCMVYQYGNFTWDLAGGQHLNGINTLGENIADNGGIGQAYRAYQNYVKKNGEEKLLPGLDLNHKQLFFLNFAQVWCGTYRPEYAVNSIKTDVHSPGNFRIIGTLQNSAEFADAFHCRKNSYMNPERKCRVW
Put plainly: The compound was tested in vitro for its inhibitory activity against Enkephalinase enzyme. In outline: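 Rat striatal membranes (male Std:Wistar) were solubilized with 1% Triton X-100 in 50 mM Tris-HCl pH 7.7 and fractionated on DEAE-cellulose; the enkephalin dipeptidylcarboxypeptidase fraction served as enzyme. IC50 by log-probit from 3–4 concentrations, run 2–3 times.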

Assay [2] concerns the target T1, Neprilysin. Put plainly: In vitro inhibitory activity against enkephalinase enzyme from rat. In a few lines: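 Rat striatal membranes (male Std:Wistar) were solubilized with 1% Triton X-100 in 50 mM Tris-HCl pH 7.7 and fractionated on DEAE-cellulose; the enkephalin dipeptidylcarboxypeptidase fraction served as enzyme. […] Reaction was stopped with 0.2 N HCl, products separated on Porapak Q, and [3H]Tyr-Gly-Gly measured. IC50 by log-probit from 3–4 concentrations, run 2–3 times.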

The target in assay [3] is T2, Angiotensin-converting enzyme (Oryctolagus cuniculus, UniProt P12822).
T2 sequence (P12822 whole entry): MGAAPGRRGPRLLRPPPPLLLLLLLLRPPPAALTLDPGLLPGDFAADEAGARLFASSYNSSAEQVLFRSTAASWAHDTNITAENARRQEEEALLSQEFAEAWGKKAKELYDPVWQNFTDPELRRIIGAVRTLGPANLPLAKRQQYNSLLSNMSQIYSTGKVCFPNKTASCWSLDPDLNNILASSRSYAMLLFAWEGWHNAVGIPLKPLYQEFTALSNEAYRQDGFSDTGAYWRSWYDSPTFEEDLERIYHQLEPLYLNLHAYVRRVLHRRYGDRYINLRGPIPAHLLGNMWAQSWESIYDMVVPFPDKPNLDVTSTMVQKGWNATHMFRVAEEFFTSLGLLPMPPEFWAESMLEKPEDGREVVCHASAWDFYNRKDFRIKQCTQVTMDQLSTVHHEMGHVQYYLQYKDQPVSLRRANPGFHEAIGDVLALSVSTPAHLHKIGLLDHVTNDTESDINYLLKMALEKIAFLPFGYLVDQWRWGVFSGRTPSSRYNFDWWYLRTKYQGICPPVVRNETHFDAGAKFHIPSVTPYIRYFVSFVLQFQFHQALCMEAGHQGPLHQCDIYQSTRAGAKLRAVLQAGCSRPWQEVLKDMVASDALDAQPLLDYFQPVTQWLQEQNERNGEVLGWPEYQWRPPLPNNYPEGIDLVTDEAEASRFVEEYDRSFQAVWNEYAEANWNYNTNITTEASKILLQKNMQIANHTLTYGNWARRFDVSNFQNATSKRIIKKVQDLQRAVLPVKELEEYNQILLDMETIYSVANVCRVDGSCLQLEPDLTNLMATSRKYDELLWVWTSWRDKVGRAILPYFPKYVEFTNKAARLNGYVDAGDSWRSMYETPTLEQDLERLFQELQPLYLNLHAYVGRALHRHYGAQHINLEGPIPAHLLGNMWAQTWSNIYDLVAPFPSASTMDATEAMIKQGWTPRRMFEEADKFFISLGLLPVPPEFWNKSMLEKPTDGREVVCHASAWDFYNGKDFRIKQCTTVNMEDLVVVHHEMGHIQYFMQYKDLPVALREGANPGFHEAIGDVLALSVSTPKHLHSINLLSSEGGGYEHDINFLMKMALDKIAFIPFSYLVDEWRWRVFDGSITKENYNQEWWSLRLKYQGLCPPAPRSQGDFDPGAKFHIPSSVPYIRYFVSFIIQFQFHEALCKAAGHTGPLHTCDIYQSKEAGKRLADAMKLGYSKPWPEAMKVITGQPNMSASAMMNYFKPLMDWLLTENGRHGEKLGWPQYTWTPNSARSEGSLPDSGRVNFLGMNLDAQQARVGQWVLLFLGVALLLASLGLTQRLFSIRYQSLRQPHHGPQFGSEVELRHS
Put plainly: In vitro inhibitory activity against Angiotensin I converting enzyme from rabbit lung. In a few lines:
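Enzyme source was rabbit lung ACE. The inhibition procedure followed an earlier published method.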

In assay [4] the target is T2, Angiotensin-converting enzyme. Put plainly: In vitro inhibitory activity against angiotensin I converting enzyme (ACE) from rabbit lung.
The test system of assay [5] is Mus musculus. Put plainly: The compound was tested for administrating the compound intravenously. The note with it: iv. The class given is functional. In a few lines: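 Female ddY mice (18–22 g) were dosed iv 5 min before ip phenylbenzoquinone (0.03% in 5% aqueous EtOH, 10 mL/kg). Writhes were counted for 15 min starting 5 min after phenylbenzoquinone. More than 50% reduction versus vehicle control counted as effective; ED50 given with 95% confidence limits.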

Assay [6] has as its system Mus musculus. Put plainly: The compound was tested for administrating the compound intracisternally. The class given is functional. In a few lines: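 Female ddY mice (18–22 g) received 10 µL aqueous solution intracisternally 1 min before ip phenylbenzoquinone (0.03% in 5% aqueous EtOH, 10 mL/kg). Writhes were counted for 15 min starting 5 min after phenylbenzoquinone. Mice with behavioural change after injection were excluded. More than 50% reduction versus vehicle control counted as effective; ED50 given with 95% confidence limits.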

At Neprilysin [1], `O=C(Nc1ccc(S(=O)(=O)O)cc1)C(CS)Cc1ccc([N+](=O)[O-])cc1` (stereo unspecified) yielded an IC50 of 14 nM.
Regarding `O=C(Nc1cccc(S(=O)(=O)O)c1)C(CS)Cc1ccccc1` (stereo unspecified), the values for the IC50 (against Neprilysin [2]; in assay [3]) were 0.27 nM and 290000 nM, respectively.
For the compound `CC(C)CC(CS)C(=O)NCCS(=O)(=O)O` (stereo unspecified), the half-inhibitory concentration (IC50) at Neprilysin [1] worked out at 5.2 nM.
As to `O=C(Nc1ccc(S(=O)(=O)O)cc1)C(CS)Cc1ccccc1` (stereo unspecified), the IC50 was 1.7 nM against Neprilysin [2] and 210000 nM in assay [3].
At Neprilysin [2], `O=C(Nc1ccc(S(=O)(=O)O)cc1)C(CS)Cc1ccc(C(F)(F)F)cc1` (stereo unspecified) returned a half-inhibitory concentration (IC50) of 150 nM.
The same measure, in the same setting: to `O=C(Nc1ccc(S(=O)(=O)O)cc1)C(CS)Cc1cccc2ccccc12` (stereo unspecified) belongs 34 nM; to `O=C(C(CS)Cc1ccccc1)N(CCS(=O)(=O)O)C1CC1` (stereo unspecified), 4200 nM.
At Neprilysin [2], `Cc1ccc(CC(CS)C(=O)NCCS(=O)(=O)O)cc1` (stereo unspecified) came in with an IC50 of 3.1 nM.
In turn, `CN(C)c1ccc(CC(CS)C(=O)Nc2ccc(S(=O)(=O)O)cc2)cc1` (stereo unspecified) showed an IC50 on Neprilysin [2] of 14 nM.
`COc1ccc(CC(CS)C(=O)Nc2ccc(S(=O)(=O)O)cc2)cc1` (stereo unspecified) gave an IC50 against Neprilysin [2] of 3.2 nM.
For the compound `Cc1ccc(CC(CS)C(=O)Nc2cccc(S(=O)(=O)O)c2)cc1` (stereo unspecified), half-maximal inhibition on Neprilysin [2] (IC50) was put at 2.5 nM.
Still for that read-out and setting: the result for `O=C(NCCCS(=O)(=O)O)C(CS)Cc1ccccc1` (stereo unspecified) reads 5.4 nM.
For the compound `O=C(Nc1ccc(S(=O)(=O)O)c2ccccc12)C(CS)Cc1ccccc1` (stereo unspecified), the IC50 against Neprilysin [1] came to 7.4 nM; in assay [4], 37000 nM.
As to `O=C(NCCS(=O)(=O)O)C(CS)Cc1cccc2ccccc12` (stereo unspecified), the IC50 at Neprilysin [2] was determined as 8.4 nM.
Consider `O=C(Nc1ccccc1S(=O)(=O)O)C(CS)Cc1ccccc1` (stereo unspecified), for which, on Neprilysin [2], 140 nM corresponded to half-maximal inhibition (IC50).
On to `O=C(NCCS(=O)(=O)[O-])[C@H](CS)Cc1ccccc1.[Na+]`, for which the figures for the IC50 (against Neprilysin [2]; in assay [3]) were 4.4 nM and 740000 nM, respectively. The ED50 worked out at 43.3 mg/kg in the assay with Mus musculus [5] and 17.7 µg mouse-1 with Mus musculus [6].
At Neprilysin [2], `O=C(Nc1ccc(S(=O)(=O)O)cc1)C(CS)CCCc1ccccc1` (stereo unspecified) came in with an IC50 of 110 nM. This lies in the sub-micromolar range.
Still for that read-out and setting: the result for `O=C(Nc1ccc(S(=O)(=O)O)cc1)C(CS)Cc1noc2ccccc12` (stereo unspecified) reads 12 nM.
Same read-out and setting: the result for `O=C(NCc1ccc(S(=O)(=O)O)cc1)C(CS)Cc1ccccc1` (stereo unspecified) reads 11 nM.
As to `O=C(NCCS(=O)(=O)[O-])[C@@H](CS)Cc1ccccc1.[Na+]`, the IC50 came to 0.82 nM on Neprilysin [2] and 430000 nM in assay [3]. The ED50 with Mus musculus [5] amounted to 8.5 mg/kg; in the assay on Mus musculus [6], 11.8 µg mouse-1.
As to `O=C(NCCS(=O)(=O)[O-])C(CS)Cc1ccccc1.[Na+]` (stereo unspecified), the values for the IC50 (at Neprilysin [2]; in assay [3]) were 1.5 nM and 720000 nM, respectively. Further, the ED50 in the assay with Mus musculus [5] was 18 mg/kg; with Mus musculus [6], 20 µg mouse-1.
For `O=C(Nc1ccc(S(=O)(=O)O)cc1)C(CS)Cc1cccnc1` (stereo unspecified), on Neprilysin [2], the IC50 stood at 33 nM. This counts as double-digit nanomolar.
Regarding `O=C(NCS(=O)(=O)O)C(CS)Cc1ccccc1` (stereo unspecified), the figures for the IC50 (at Neprilysin [2]; in assay [3]) were 2.2 nM and 12000 nM, respectively.
At Neprilysin [2], `O=C(NCCS(=O)(=O)O)C(CS)CCCc1ccccc1` (stereo unspecified) showed an IC50 of 11 nM.
The compound `CN(CCS(=O)(=O)O)C(=O)C(CS)Cc1ccccc1` (stereo unspecified) had an IC50 against Neprilysin [2] of 490 nM.
Regarding `O=C(Nc1ccc(S(=O)(=O)O)cc1)C(CS)Cc1ccc(F)cc1` (stereo unspecified), at Neprilysin [2], 5 nM corresponded to half-maximal inhibition (IC50).
The compound `CC(C)CC(NC(=O)C(CS)Cc1ccccc1)S(=O)(=O)O` (stereo unspecified) came in with an IC50 at Neprilysin [2] of 250 nM.
Take `CC(C)CC(CS)C(=O)Nc1cccc(S(=O)(=O)O)c1` (stereo unspecified): on Neprilysin [2], inhibition was half-maximal at 2.4 nM (IC50).
On to `CC(NC(=O)C(CS)Cc1ccccc1)S(=O)(=O)O` (stereo unspecified), for which, on Neprilysin [2], the midpoint of inhibition, the IC50, lay at 31 nM.
`COc1ccc(CC(CS)C(=O)NCCS(=O)(=O)O)cc1` (stereo unspecified) came in with an IC50 on Neprilysin [2] of 4.4 nM.
As for `CC(C)CC(CS)C(=O)Nc1ccc(S(=O)(=O)O)cc1` (stereo unspecified), the IC50 against Neprilysin [2] came to 0.9 nM.
Regarding `CN(C)c1ccc(CC(CS)C(=O)NCCS(=O)(=O)O)cc1` (stereo unspecified), the IC50 on Neprilysin [2] stood at 37 nM.
`O=C(NCCS(=O)(=O)O)C(CS)Cc1ccc([N+](=O)[O-])cc1` (stereo unspecified) showed an IC50 against Neprilysin [1] of 17 nM.
At Neprilysin [2], `O=C(Nc1ccc(S(=O)(=O)O)cc1)C(CS)Cc1ccc(-c2ccccc2)cc1` (stereo unspecified) showed an IC50 of 52 nM.
`Cc1ccc(CC(CS)C(=O)Nc2ccc(S(=O)(=O)O)cc2)cc1` (stereo unspecified) came in with an IC50 on Neprilysin [2] of 1.1 nM.
`O=C(NCCS(=O)(=O)O)C(CS)Cc1ccc(F)cc1` (stereo unspecified) gave an IC50 at Neprilysin [2] of 3.5 nM.
For the compound `O=C(O)CNC(=O)C(CS)Cc1ccccc1` (stereo unspecified) [THIORPHAN], the results for the ED50 in the assay with Mus musculus [5] and with Mus musculus [6] were 72 mg/kg and 17 µg mouse-1, respectively.
